Assay results from different studies.
HDAC6: Protein deacetylase HDAC6 (HDAC6, Homo sapiens, UniProt Q9UBN7)
CDK7 with cyclin H: Cyclin-dependent kinase 7, with cyclin H (CDK7, Homo sapiens, UniProt P50613)
KCNK9: Potassium channel subfamily K member 9 (KCNK9, Homo sapiens, UniProt Q9NPC2)
F2: Prothrombin (F2, Homo sapiens, UniProt P00734)
MEP1B: Meprin A subunit beta (MEP1B, Homo sapiens, UniProt Q16820)
PDE4D: 3',5'-cyclic-AMP phosphodiesterase 4D (PDE4D, Homo sapiens, UniProt Q08499)
Dihydroorotate dehydrogenase, mitochondrial, putative: Dihydroorotate dehydrogenase, mitochondrial, putative (Plasmodium vivax, UniProt A5K1N1)
GRM7: Metabotropic glutamate receptor 7 (GRM7, Homo sapiens, UniProt Q14831)

| SMILES | target | test | IC50 |
| --- | --- | --- | --- |
| CCCC[C@H](NC(=O)[C@H](C)c1c(C)[nH]c2ccc(O)cc12)c1ncc(-c2cc3ccccc3nc2OC)[nH]1 | HDAC6 | enzyme activity, inhibitor | > 45000 nM |
| O=c1cc(-c2ccc3c(c2)OCO3)oc2c1ccc1occc12 | CDK7 with cyclin H | enzyme activity, inhibitor, ADP detection | > 100000 nM |
| CC(C)C[C@H](NC(=O)[C@H](CCC(=O)O)NC(=O)[C@@H](NC(=O)[C@H](CO)NC(=O)[C@H](CCCCN)NC(=O)[C@H](CCC(N)=O)NC(=O)[C@H](Cc1ccc(O)cc1)NC(=O)[C@H](CCCNC(=N)N)NC(=O)[C@@H](N)CCCNC(=N)N)[C@@H](C)O)C(=O)O | Antigen peptide transporter 1/Antigen peptide transporter 2 (Homo sapiens, UniProt Q03518+Q03519) | ligand displacement | 100 nM |
| COCCOC(=O)C1=C(C)NC(C)=C(C(=O)OC(C)C)C1c1cccc([N+](=O)[O-])c1 (stereo not drawn) | Potassium channel subfamily K member 18 (KCNK18, Homo sapiens, UniProt Q7Z418) | ion flux, inhibitor | 17500 nM |
| CNC(=O)[C@H](Cc1ccccc1)NC(=O)[C@H](CC(C)C)[C@H](CSc1cccs1)C(=O)NO | Disintegrin and metalloproteinase domain-containing protein 8 (Homo sapiens, UniProt P78325) | enzyme activity, inhibitor, fluorescence | 46 nM |
| COc1cc(N2CCN(C)CC2)ccc1Nc1ncc2c(n1)N(C)c1ccccc1C(=O)N2 | Mitogen-activated protein kinase 7 (MAPK7, Homo sapiens, UniProt Q13164) | enzyme activity, inhibitor, radiometric | 1200 nM |
| COC(=O)C1=C(C)NC(C)=C(C(=O)OCCN(C)Cc2ccccc2)C1c1cccc([N+](=O)[O-])c1 (stereo not drawn) | KCNK9 | ion flux, inhibitor | > 30000 nM |
| CCCON(Cc1ccc(C(=O)NO)cc1)C(=O)Nc1ccccc1 | HDAC6 | enzyme activity, inhibitor, fluorescence | 20 nM |
| COc1cc(/C=N/n2c(C)nc3ccc(Br)cc3c2=O)ccc1O | F2 | enzyme activity, inhibitor | 42500 nM |
| N#Cc1nc(NCc2cccc(-c3cc4ccccc4n3S(=O)(=O)c3ccccc3)c2)c2ncn(CCCO)c2n1 | Cathepsin B-like cysteine protease (Trypanosoma brucei, UniProt Q6R7Z5) | enzyme activity, inhibitor | > 15000 nM |
| O=C(Nc1cccnc1)N1CCC(Cc2cccc(Oc3ccc(C(F)(F)F)cn3)c2)CC1 | Liver carboxylesterase 1 (CES1, Homo sapiens, UniProt P23141) | enzyme activity, inhibitor | > 10000 nM |
| C=CC(=O)Nc1ccc(N2CCC[C@@H](Nc3ncc(Cl)c(-c4c[nH]c5ccccc45)n3)C2)c(F)c1 | CDK7 with cyclin H | enzyme activity, inhibitor, FRET | 318 nM |
| C[C@@H]1O[C@H](OP(=O)(O)OP(=O)(O)OC[C@H]2O[C@@H](n3cnc4c(=O)[nH]c(N)nc43)[C@H](O)[C@@H]2O)[C@@H](F)[C@H](O)[C@@H]1O | Alpha-(1,3)-fucosyltransferase 7 (FUT7, Homo sapiens, UniProt Q11130) | cell-free assay | ~2500 nM |
| Cc1nc2ccccc2n1Cc1cc(F)c(C(=O)NO)c(F)c1 | HDAC6 | enzyme activity, inhibitor | 946 nM |
| CCc1ccc(/C=N/n2c(C)nc3ccc(C)cc3c2=O)s1 | F2 | enzyme activity, inhibitor | 269000 nM |
| COc1cc2c(NC3CCN(C)CC3)nc(N3CCCN(C)CC3)nc2cc1OCCCCCCN(C)C | Histone-lysine N-methyltransferase EHMT2 (EHMT2, Homo sapiens, UniProt Q96KQ7) | enzyme activity, inhibitor | 1500 nM |
| COc1cc(/C=N/n2c(C)nc3ccc(Br)cc3c2=O)ccc1OCc1ccc(Cl)cc1 | F2 | enzyme activity, inhibitor | 44900 nM |
| O=C(CCN(Cc1ccc2c(c1)OCO2)Cc1ccc(Cl)c(O)c1F)NO | MEP1B | enzyme activity, inhibitor | 146 nM |
| CN1CCN(c2ccc(Nc3ncc4cc(C#N)c(=O)n(C5CCCC5)c4n3)cc2)CC1 | Dual specificity protein kinase TTK (TTK, Homo sapiens, UniProt P33981) | enzyme activity, inhibitor | 66.8 nM |
| CC(C)C[C@H](NC(=O)[C@H]1O[C@@H]1C(=O)O)C(=O)NCCCCN=C(N)N | Calpain-1 catalytic subunit (CAPN1, Homo sapiens, UniProt P07384) | enzyme activity, inhibitor | 30.9 nM |
| Cc1nc2ccccc2c(=O)n1NC(=O)CSc1nc2ccccc2c(=O)n1-c1ccccc1 | F2 | enzyme activity, inhibitor | 5010 nM |

| SMILES | target | test | IC50 |
| --- | --- | --- | --- |
| O=C(N[C@@H](Cc1c[nH]c2ccccc12)C(=O)O)c1ccc(Cl)cc1 | Free fatty acid receptor 3 (FFAR3, Homo sapiens, UniProt O14843) | calcium signal, antagonist | > 25100 nM |
| COc1ccc(C2=NN(C3CCCCCC3)C(=O)[C@@H]3CC=CC[C@H]23)cc1-c1ccc(C(N)=O)cc1 (relative stereo) | PDE4D | enzyme activity, inhibitor | 126 nM |
| CCOCc1nc(O)c(-c2nnc(Cc3ccc(Cl)cn3)o2)c(O)c1-c1c(OC)cccc1OC | 5-hydroxytryptamine receptor 1B (HTR1B, Homo sapiens, UniProt P28222) | ligand displacement, radioligand | > 30000 nM |
| Cc1nc(Nc2ccc(C(F)(F)F)cc2)c2c(C(F)(F)F)noc2n1 | Dihydroorotate dehydrogenase, mitochondrial, putative | enzyme activity, inhibitor, absorbance | 76 nM |
| COc1ccc(-c2noc(-c3cc(Cl)ccc3-n3cncn3)n2)c(F)c1OC | GRM7 | calcium signal, antagonist | > 30000 nM |
| O=C(NO)c1ccc(Cn2c(C(F)(F)F)nc3ccccc32)cc1 | HDAC6 | enzyme activity, inhibitor | 10 nM |
| COc1ccc2c(Oc3ccc4c(C(=O)Nc5ccccc5N)cccc4c3)ccnc2c1 | Potassium/sodium hyperpolarization-activated cyclic nucleotide-gated channel 4 (HCN4, Homo sapiens, UniProt Q9Y3Q4) | ion current, inhibitor | > 10000 nM |
| Cc1ccc(-c2ccc(O)cc2)c(C(=C2C=CC(=O)C=C2)c2ccc(O)cc2)c1C#Cc1ccc(O)cc1 | PDE4D | enzyme activity, inhibitor | 175 nM |
| Cc1nc(NC2CCc3cc(Cl)ccc3C2)c2c(C)noc2n1 (stereo not drawn) | Dihydroorotate dehydrogenase, mitochondrial, putative | enzyme activity, inhibitor, absorbance | 58 nM |
| O=C(CCN(Cc1ccc(Cl)cc1F)Cc1ccc(Cl)c(O)c1F)NO | MEP1B | enzyme activity, inhibitor | 274 nM |
| O=C1NC(=O)/C(=C/c2ccc(OCCNc3nc4c(cnn4C4CCCC4)c(=O)[nH]3)c(F)c2)S1 | PDE4D | enzyme activity, inhibitor | 495 nM |
| CCOC(=O)C1=C(C)NC(C)=C(C(=O)OC)C1c1cccc([N+](=O)[O-])c1 (stereo not drawn) | KCNK9 | ion flux, inhibitor | > 30000 nM |
| COc1ccc(-c2noc(-c3cc(Cl)c(F)cc3-n3cncn3)n2)cc1OC | GRM7 | calcium signal, antagonist | > 30000 nM |
| C=CC(=O)Nc1ccc(N2CCC[C@@H](Nc3ncc(Cl)c(-c4c[nH]c5ccccc45)n3)C2)cc1C | CDK7 with cyclin H | enzyme activity, inhibitor, FRET | 197 nM |
| Cc1cn([C@H]2C[C@H](N=[N+]=[N-])[C@@H](CO)O2)c(=O)[nH]c1=O | Gag-Pol polyprotein, reverse transcriptase (gag-pol, Human immunodeficiency virus type 1 group M subtype B, UniProt P04585) | enzyme activity, inhibitor, ELISA | 12200 nM |
| CC(C)(C)n1nc(-c2cnc3cc(OC4CC4)ccc3c2)c(C(N)=O)c1N | Mitogen-activated protein kinase 1 (MAPK1, Homo sapiens, UniProt P28482) | cell-free assay | > 10000 nM |
| O=C(CCN(Cc1ccncc1)Cc1ccc2c(c1)OCO2)NO | MEP1B | enzyme activity, inhibitor | 8180 nM |
| COc1ccc(-c2nsc(NC(=O)[C@@H]3C[C@H]3C)c2C)cc1 | GRM7 | calcium signal, antagonist | > 12500 nM |
| COc1cc(/C=N/n2c(C)nc3ccc(C)cc3c2=O)cc([N+](=O)[O-])c1O | F2 | enzyme activity, inhibitor | 210000 nM |
| O=C(O)[C@H]1O[C@@H](O[C@H]2[C@H](O)[C@@H](NS(=O)(=O)O)[C@@H](OCCNS(=O)(=O)O)O[C@@H]2COS(=O)(=O)O)[C@H](O)[C@@H](O)[C@@H]1O[C@H]1O[C@H](COS(=O)(=O)O)[C@@H](O)[C@H](O)[C@H]1NS(=O)(=O)O | Coagulation factor X (F10, Bos taurus, UniProt P00743) | enzyme activity, inhibitor, absorbance | > 2000 nM |
| COc1c(C(=O)/C=C(\O)c2ccccc2)ccc2occc12 | CDK7 with cyclin H | enzyme activity, inhibitor, ADP detection | > 100000 nM |
